The target of series [1] is Histamine H3 receptor (Homo sapiens, UniProt Q9Y5N1). Briefly: Displacement of [3H]-N-alpha-methylhistamine from human recombinant histamine H3 receptor after 30 mins by scintillation counting.
Series [2] concerns the target Histamine H3 receptor (Mus musculus, UniProt P58406). Put plainly: Displacement of [3H]-N-alpha-methylhistamine from mouse recombinant histamine H3 receptor after 30 mins by scintillation counting.
Another series concerns the target hERG (KCNH2) (Homo sapiens, UniProt Q12809). Put plainly: Inhibition of human ERG at 10 uM by high-throughput rubidium efflux assay.
Series [3] has as its target T1, Cytochrome P450 3A4 (Homo sapiens, UniProt P08684). Put plainly: Inhibition of CYP3A4 under preincubation conditions. The series is classed as ADME. The settings on record: read-out: INH.
For series [4], the target named is T1, Cytochrome P450 3A4. Put plainly: Inhibition of CYP3A4 under co-incubation conditions. In kind it is ADME. The settings on record: read-out: INH.
The target in series [5] is T2, Cytochrome P450 2D6 (Homo sapiens, UniProt P10635). Briefly: Inhibition of CYP2D6 under preincubation conditions. In kind it is ADME.
The target in series [6] is T2, Cytochrome P450 2D6. Put plainly: Inhibition of CYP2D6 under co-incubation conditions. In kind it is ADME. The settings on record: read-out: INH.
Series [7] addresses T3, Cytochrome P450 2C9 (Homo sapiens, UniProt P11712). Briefly: Inhibition of CYP2C9 under preincubation conditions. In kind it is ADME. The settings on record: read-out: INH.
Series [8] addresses T3, Cytochrome P450 2C9. Briefly: Inhibition of CYP2C9 under co-incubation conditions. The series is classed as ADME. The settings on record: read-out: INH.
Series [9] relates to Mus musculus. Put plainly: Ex vivo receptor occupancy of histamine H3 receptor in ICR mouse brain cortex using [3H]- N-alpha-Methylhistamine at 30 mg/kg, po after 30 mins by scintillation counting. The series is classed as functional.
The nature of series [10]: Drug level in ICR mouse brain at 30 mg/kg, po after 4 hrs. The series is classed as ADME, organism-based. Set-up: dose 30 mg/kg, route oral. The settings on record: read-out: Drug uptake. The method, boiled down:
(§1)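 ICR mice were given a single 30 mg/kg oral dose. Total brain and plasma concentrations were measured 4 h later, and the brain/plasma ratio was taken from these levels.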

A short description of series [11]: Cmax in ICR mouse plasma at 30 mg/kg, po after 4 hrs. The series is classed as ADME, organism-based. Set-up: dose 30 mg/kg, route oral. The method, boiled down: as §1
The test system of series [12] is Mus musculus. Put plainly: Antihyperglycemic activity in po dosed STZ-induced type 2 diabetic model of ICR mouse assessed as reduction of HbA1c level administered qd for 12 days. The series is classed as functional, organism-based. The method, boiled down:
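STZ diet-induced obese type 2 diabetic mice were dosed orally once daily for 12 days at 10 and 30 mg/kg. The end point was change in glycated hemoglobin (HbA1c), compared with vehicle (0) controls.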

Series [13] in a line: AUC (0 to 6 hrs) in rat at 10 mg/kg, po. The series is classed as ADME, organism-based. Set-up: time < 6 hr, dose 10 mg/kg, route oral. The settings on record: plasma.
Series [14] has as its system Mus musculus. Put plainly: Antihyperglycemic activity in STZ-induced type 2 diabetic model of ICR mouse assessed as reduction of non-fasting blood glucose level at 30 mg/kg, po qd for 2 days. The series is classed as functional. The method, boiled down: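 Streptozotocin-diabetic ICR mice (STZ 80 mg/kg ip; blood glucose 250–500 mg/dL) received oral dosing at 30 mg/kg once daily. Non-fasting glucose was read daily before each dose. Data are mean ± SEM, n = 12/group, compared with vehicle (0) controls.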

The nature of series [15]: Ratio of drug level in brain to plasma in ICR mouse. The series is classed as ADME. The settings on record: read-out: BPR. The method, boiled down: as §1

T2 sequence (P10635 whole entry): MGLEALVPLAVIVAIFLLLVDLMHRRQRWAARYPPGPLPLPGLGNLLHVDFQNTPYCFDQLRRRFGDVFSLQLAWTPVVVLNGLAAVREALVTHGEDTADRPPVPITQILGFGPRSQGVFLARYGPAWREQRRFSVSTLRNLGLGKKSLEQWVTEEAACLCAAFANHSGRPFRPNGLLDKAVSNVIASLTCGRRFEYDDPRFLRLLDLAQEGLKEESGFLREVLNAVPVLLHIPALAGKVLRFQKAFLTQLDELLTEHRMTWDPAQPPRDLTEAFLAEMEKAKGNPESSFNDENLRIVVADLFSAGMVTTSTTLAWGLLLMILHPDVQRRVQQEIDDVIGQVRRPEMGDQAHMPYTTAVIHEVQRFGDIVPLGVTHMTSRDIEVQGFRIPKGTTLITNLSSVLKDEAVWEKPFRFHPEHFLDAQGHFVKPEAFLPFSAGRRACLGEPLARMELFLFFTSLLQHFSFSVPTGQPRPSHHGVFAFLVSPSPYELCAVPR
Chain of Histamine H3 receptor (Homo sapiens, UniProt Q9Y5N1) (Q9Y5N1 whole entry): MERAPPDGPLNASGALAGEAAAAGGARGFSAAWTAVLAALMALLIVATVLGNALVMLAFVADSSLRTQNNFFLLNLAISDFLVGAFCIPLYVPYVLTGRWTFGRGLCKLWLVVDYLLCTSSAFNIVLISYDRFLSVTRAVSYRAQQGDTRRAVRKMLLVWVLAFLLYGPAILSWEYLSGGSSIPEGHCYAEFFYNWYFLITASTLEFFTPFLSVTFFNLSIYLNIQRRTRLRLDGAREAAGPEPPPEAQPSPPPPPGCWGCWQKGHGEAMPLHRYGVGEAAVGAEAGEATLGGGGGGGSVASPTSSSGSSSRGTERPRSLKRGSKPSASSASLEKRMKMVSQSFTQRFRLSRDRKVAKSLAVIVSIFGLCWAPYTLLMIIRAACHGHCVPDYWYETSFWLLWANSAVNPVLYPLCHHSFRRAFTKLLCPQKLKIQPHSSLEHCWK
Chain of Histamine H3 receptor (Mus musculus, UniProt P58406) (P58406 whole entry): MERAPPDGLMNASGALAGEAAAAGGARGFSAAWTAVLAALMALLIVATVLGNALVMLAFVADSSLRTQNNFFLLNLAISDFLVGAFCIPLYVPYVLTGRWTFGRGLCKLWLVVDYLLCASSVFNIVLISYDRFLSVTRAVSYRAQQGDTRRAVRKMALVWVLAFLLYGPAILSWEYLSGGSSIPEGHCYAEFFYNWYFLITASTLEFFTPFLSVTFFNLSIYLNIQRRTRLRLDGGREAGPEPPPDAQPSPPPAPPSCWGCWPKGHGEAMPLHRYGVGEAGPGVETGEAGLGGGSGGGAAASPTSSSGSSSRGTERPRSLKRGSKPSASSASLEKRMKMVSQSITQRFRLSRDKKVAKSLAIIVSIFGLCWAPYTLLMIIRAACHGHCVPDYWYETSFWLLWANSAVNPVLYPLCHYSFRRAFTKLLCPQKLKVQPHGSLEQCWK
Chain of hERG (KCNH2) (Q12809 whole entry): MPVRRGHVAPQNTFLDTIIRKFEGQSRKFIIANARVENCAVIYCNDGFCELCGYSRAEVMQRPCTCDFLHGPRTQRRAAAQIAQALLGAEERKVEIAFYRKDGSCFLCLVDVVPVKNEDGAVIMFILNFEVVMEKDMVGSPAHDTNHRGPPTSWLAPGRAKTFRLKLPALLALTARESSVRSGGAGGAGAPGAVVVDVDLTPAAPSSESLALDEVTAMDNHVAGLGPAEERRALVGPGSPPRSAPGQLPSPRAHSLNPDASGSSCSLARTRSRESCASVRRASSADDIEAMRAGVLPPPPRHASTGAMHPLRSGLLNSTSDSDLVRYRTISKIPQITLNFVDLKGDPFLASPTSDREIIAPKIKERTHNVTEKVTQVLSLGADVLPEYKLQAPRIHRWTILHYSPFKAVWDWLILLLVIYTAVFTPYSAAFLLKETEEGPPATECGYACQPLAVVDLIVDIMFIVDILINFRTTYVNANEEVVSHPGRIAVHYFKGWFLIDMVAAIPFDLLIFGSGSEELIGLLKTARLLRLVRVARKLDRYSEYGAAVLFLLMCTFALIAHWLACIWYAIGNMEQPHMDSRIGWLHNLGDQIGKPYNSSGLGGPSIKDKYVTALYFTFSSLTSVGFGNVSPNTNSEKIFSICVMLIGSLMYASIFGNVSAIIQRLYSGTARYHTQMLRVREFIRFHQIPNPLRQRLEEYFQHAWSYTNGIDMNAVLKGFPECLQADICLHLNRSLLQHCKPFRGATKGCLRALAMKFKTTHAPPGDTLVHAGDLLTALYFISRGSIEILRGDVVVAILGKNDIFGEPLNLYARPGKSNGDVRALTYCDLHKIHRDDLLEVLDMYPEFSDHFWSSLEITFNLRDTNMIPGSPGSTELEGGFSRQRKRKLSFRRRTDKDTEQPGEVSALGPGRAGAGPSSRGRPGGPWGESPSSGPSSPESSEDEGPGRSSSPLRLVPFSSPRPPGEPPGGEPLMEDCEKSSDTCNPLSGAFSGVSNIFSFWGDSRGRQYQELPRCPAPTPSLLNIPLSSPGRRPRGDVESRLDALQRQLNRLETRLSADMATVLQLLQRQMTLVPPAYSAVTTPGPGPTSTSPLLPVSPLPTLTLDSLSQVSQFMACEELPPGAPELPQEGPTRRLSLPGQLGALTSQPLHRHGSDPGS
T1 sequence (P08684 whole entry): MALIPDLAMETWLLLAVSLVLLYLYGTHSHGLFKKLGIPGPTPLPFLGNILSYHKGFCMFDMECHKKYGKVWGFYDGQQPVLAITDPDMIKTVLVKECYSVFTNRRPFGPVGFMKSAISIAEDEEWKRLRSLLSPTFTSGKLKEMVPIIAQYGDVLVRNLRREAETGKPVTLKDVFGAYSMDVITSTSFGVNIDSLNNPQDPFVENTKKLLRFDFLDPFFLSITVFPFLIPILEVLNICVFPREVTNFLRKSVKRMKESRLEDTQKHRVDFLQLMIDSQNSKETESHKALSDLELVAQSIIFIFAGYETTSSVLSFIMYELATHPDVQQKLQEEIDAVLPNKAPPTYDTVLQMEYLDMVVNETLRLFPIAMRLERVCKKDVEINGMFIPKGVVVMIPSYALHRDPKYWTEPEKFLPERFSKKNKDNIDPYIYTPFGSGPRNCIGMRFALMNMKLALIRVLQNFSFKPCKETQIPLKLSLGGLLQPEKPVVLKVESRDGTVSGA
T3 sequence (P11712 whole entry): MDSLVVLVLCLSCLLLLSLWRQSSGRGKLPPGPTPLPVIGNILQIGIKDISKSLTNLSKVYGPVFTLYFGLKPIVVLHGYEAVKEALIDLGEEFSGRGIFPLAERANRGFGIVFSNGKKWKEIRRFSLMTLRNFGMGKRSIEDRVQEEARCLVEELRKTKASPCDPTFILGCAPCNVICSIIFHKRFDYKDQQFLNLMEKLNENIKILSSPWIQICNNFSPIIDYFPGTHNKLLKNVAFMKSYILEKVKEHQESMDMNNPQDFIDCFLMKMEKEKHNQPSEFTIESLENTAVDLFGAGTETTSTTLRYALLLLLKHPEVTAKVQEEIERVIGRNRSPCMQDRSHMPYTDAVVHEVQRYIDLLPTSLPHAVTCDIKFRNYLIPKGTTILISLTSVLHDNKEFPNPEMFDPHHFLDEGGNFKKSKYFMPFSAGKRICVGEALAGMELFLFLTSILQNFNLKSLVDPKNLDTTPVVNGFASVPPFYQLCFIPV

The term Ki denotes the equilibrium dissociation constant of an inhibitor or competing ligand from its target. For `c1ccc(C2CCCN(c3nnc(N4CCC(N5CCCCC5)CC4)s3)C2)cc1` (stereo unspecified), the Ki on Histamine H3 receptor [1] is 75 nM; on Histamine H3 receptor [2], 110 nM.

For the molecule `COC1CCCN(c2nnc(N3CCC(N4CCCCC4)CC3)s2)C1` (stereo unspecified), the Ki is 37 nM at Histamine H3 receptor [1] and 46 nM on Histamine H3 receptor [2].

`c1ccc(C2CN(c3nnc(N4CCC(N5CCCCC5)CC4)s3)CCO2)nc1` (stereo in doubt; 5r): the values for the Ki on Histamine H3 receptor [1] and on Histamine H3 receptor [2] were 5 nM and 11 nM, respectively.

As to `O=C1N(c2ccccc2)CCCN1c1nnc(N2CCC(N3CCCCC3)CC2)s1`, the Ki was determined as 30 nM on Histamine H3 receptor [1] and 32 nM at Histamine H3 receptor [2].

In the case of `c1ccc(C2CN(c3nnc(N4CCC(N5CCCCC5)CC4)s3)CCO2)nc1` (stereo in doubt; 5t), the figures for the Ki on Histamine H3 receptor [1] and at Histamine H3 receptor [2] were 34 nM and 67 nM, respectively.

Broadly, the inhibition is the drop in the measured response relative to a control, in per cent. Lower therefore signals a weak effect. As usually defined, the Cmax is the peak of the concentration-time curve. Take `C1=C(c2ccccn2)CCCN1c1nnc(N2CCC(N3CCCCC3)CC2)s1`: the values for the Ki on Histamine H3 receptor [1] and on Histamine H3 receptor [2] were 3 nM and 5 nM, respectively. The molecule also gave an inhibition at 10 µM against hERG (KCNH2) of 54%. Further, the IC50 on Cytochrome P450 3A4 [3], at Cytochrome P450 3A4 [4], at Cytochrome P450 2D6 [6], at Cytochrome P450 2C9 [7] and on Cytochrome P450 2C9 [8] was above 20000 nM throughout. For the same molecule, the INH at Cytochrome P450 2D6 [5] was above 20 µM. Further, the Activity with Mus musculus [9] is 85%. In series [10], the concentration at 4 h was 1040 ng/g. Also, the highest level in series [11] (Cmax) was 1470 ng/mL.

For the molecule `C1=C(c2ccccn2)CN(c2nnc(N3CCC(N4CCCCC4)CC3)s2)CC1`, the values for the Ki at Histamine H3 receptor [1] and on Histamine H3 receptor [2] were 12 nM and 49 nM, respectively.

For `c1ccc(C2CN(c3nnc(N4CCC(N5CCCCC5)CC4)s3)CCO2)nc1` (single isomer, unassigned; enantiomer 2) [listing 1 of 2 here], the Activity entry in the series on Mus musculus [12] was “Dose-dependent effect”.

In the case of `OC1(c2ccccn2)CCCN(c2nnc(N3CCC(N4CCCCC4)CC3)s2)C1` (stereo unspecified), the figures for the Ki at Histamine H3 receptor [1] and on Histamine H3 receptor [2] were 53 nM and 55 nM, respectively.

For orientation: AUC(0-t) means exposure summed from dosing to a finite time, without extrapolation to infinity. Read a low AUC(0-t) as less exposure. In the case of `FC1(F)CCN(c2nnc(N3CCC(N4CCCCC4)CC3)s2)C1`, the Ki on Histamine H3 receptor [1] and at Histamine H3 receptor [2] was 61 nM in each case. This molecule also showed an AUC(0-t) at 6 h in series [13] of 545 ng·h/mL.

As to `c1ccc(C2CN(c3nnc(N4CCC(N5CCCCC5)CC4)s3)CCO2)nc1` (single isomer, unassigned; enantiomer 2) [listing 2 of 2 here], the Ki on Histamine H3 receptor [1] amounted to 3 nM; at Histamine H3 receptor [2], 4 nM. For the same molecule, on hERG (KCNH2), at 10 µM the inhibition was 26%. Further, the IC50 at Cytochrome P450 3A4 [3], at Cytochrome P450 3A4 [4], on Cytochrome P450 2D6 [6], at Cytochrome P450 2C9 [7] and at Cytochrome P450 2C9 [8] was above 20000 nM each time. On Cytochrome P450 2D6 [5], this molecule gave an INH above 20 µM. For the same molecule, the Activity was determined as 74% with Mus musculus [9] and 104.5 mg/dL in the series with Mus musculus [14]. Further, the concentration at 4 h in [10] came to 24 ng/g. Also, in series [11], the Cmax turned out to be 1500 ng/mL. In addition, the Kp in series [15] is 0.016.

Regarding `O=C1CCCCN1c1nnc(N2CCC(N3CCCCC3)CC2)s1`, the Ki on Histamine H3 receptor [1] and on Histamine H3 receptor [2] was 120 nM throughout.

As to `OC1(c2ncccn2)CCCN(c2nnc(N3CCC(N4CCCCC4)CC3)s2)C1` (stereo unspecified), the Ki on Histamine H3 receptor [1] came out at 67 nM; on Histamine H3 receptor [2] it was 77 nM.

As for `COC1(c2ccccn2)CCCN(c2nnc(N3CCC(N4CCCCC4)CC3)s2)C1` (stereo unspecified), the Ki worked out at 11 nM at Histamine H3 receptor [1] and 54 nM on Histamine H3 receptor [2].

In the case of `FC1(F)CCN(c2nnc(N3CCC(N4CCCCC4)CC3)s2)CC1`, the Ki was determined as 15 nM at Histamine H3 receptor [1] and 18 nM on Histamine H3 receptor [2]. The molecule also came in with an AUC(0-t) at 6 h in series [13] of 2490 ng·h/mL.

`OC1CCCN(c2nnc(N3CCC(N4CCCCC4)CC3)s2)C1` (stereo unspecified): the Ki at Histamine H3 receptor [1] worked out at 46 nM; at Histamine H3 receptor [2] it was 68 nM.

`C1=C(c2ncccn2)CN(c2nnc(N3CCC(N4CCCCC4)CC3)s2)CC1`: the Ki at Histamine H3 receptor [1] came to 14 nM; on Histamine H3 receptor [2], 44 nM.

Take `FC1CCCN(c2nnc(N3CCC(N4CCCCC4)CC3)s2)C1` (stereo unspecified): the values for the Ki on Histamine H3 receptor [1] and at Histamine H3 receptor [2] were 66 nM and 56 nM, respectively.

With `FC1(c2ccccn2)CCCN(c2nnc(N3CCC(N4CCCCC4)CC3)s2)C1` (stereo unspecified), the inhibitory constant (Ki) on Histamine H3 receptor [1] was determined as 4 nM; at Histamine H3 receptor [2], 7 nM. This molecule also returned an inhibition at 10 µM at hERG (KCNH2) of 16%. The IC50 at Cytochrome P450 3A4 [3], at Cytochrome P450 3A4 [4], at Cytochrome P450 2D6 [6], at Cytochrome P450 2C9 [7] and on Cytochrome P450 2C9 [8] was above 20000 nM in each case. The INH on Cytochrome P450 2D6 [5] was above 20 µM. Besides, the Activity with Mus musculus [9] worked out at 92%; in the series with Mus musculus [14], 67.91 mg/dL. Further, the concentration at 4 h in [10] is 674 ng/g. The molecule further displayed a Cmax in series [11] of 2970 ng/mL. The Kp in series [15] was found to be 0.227.

Regarding `c1cnc(C2CN(c3nnc(N4CCC(N5CCCCC5)CC4)s3)CCO2)cn1` (stereo unspecified), the inhibitory constant (Ki) on Histamine H3 receptor [1] turned out to be 8 nM; at Histamine H3 receptor [2], 16 nM.

As for `CC1CN(c2nnc(N3CCC(N4CCCCC4)CC3)s2)CC(C)O1` (stereo unspecified), the Ki on Histamine H3 receptor [1] turned out to be 53 nM; on Histamine H3 receptor [2] it was 35 nM. In series [13], the AUC(0-t) at 6 h turned out to be 4320 ng·h/mL.

On to `O=C(Nc1nnc(N2CCC(N3CCCCC3)CC2)s1)NC1CCCC1`, for which, at Histamine H3 receptor [2], the Ki stood at 47 nM.

Regarding `O=C1N(c2nnc(N3CCC(N4CCCCC4)CC3)s2)CCN1C1CCCC1`, the Ki at Histamine H3 receptor [1] worked out at 34 nM; on Histamine H3 receptor [2] it was 53 nM.

These data come from ChEMBL document CHEMBL2046373, “Discovery of a potent thiadiazole class of histamine h3 receptor antagonist for the treatment of diabetes” (ACS Med Chem Lett, 2012).
